Assay [1] deals with PANC-1. The assay can be described thus: Induction of apoptotic cell death in human PANC-1 cells cultured in nutrient-deprived medium assessed as leakage of cellular contents in to the medium at 5 uM measured after 24 hrs by Hoechst 33342 staining based phase-contrast digital microscopy. It counts as functional. The method, boiled down:
(§1)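 Cells (2 × 10^5) plated in 35 mm dishes, left 24 h to attach, washed twice with PBS, then given 5 μM in NDM for 24 h. Hoechst 33342 added directly to the medium for 5 min. Imaged in phase-contrast and fluorescence modes (20× objective).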

Assay [2] deals with PANC-1. The assay can be described thus: Inhibition of colony formation in human PANC-1 cells at 2.5 uM cultured in nutrient rich DMEM medium measured after 24 hrs by crystal violet staining based assay relative to control. It counts as functional. The method, boiled down: (§2)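 PANC-1 cells (5 × 10^2/well) attached in DMEM for 24 h, then exposed to 0, 2.5, 5 or 10 μM in DMEM for 24 h (triplicate). Washed, grown in fresh compound-free DMEM for 12 days, fixed in 4% formaldehyde and stained with crystal violet for 10 min. Colony area measured as a percentage of well area.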

The subject of assay [3] is PANC-1. The assay can be described thus: Anticancer activity against human PANC-1 cells assessed as cell death at 10 uM measured after 13 hrs by digital cell imaging analysis. It is filed as functional, cell-based. The method, boiled down: (§3)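 PANC-1 cells (3 × 10^6) in 35 mm dishes in nutrient-deprived medium (NDM), treated with 10 μM; kept in a stage-top incubator at 37 °C, 5% CO2. Phase-contrast images taken every 10 min for 24 h (145 frames, 20× objective). Untreated cells in NDM served as control.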

Assay [4] concerns PANC-1. The assay can be described thus: Induction of apoptosis in human PANC-1 cells assessed as inhibition of Bcl-2 after 6 hrs by Western blot analysis. It counts as functional, cell-based. As to conditions: dose 2.5-40 µM. The method in brief:
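PANC-1 cells in NDM or DMEM exposed to compound at different concentrations for 6 h, then immunoblotted for Bcl-2, Bcl-xL and caspase-3.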
(In general: A western blot detects proteins with antibodies after separation by electrophoresis.)

Assay [5] has as its system PANC-1. The assay is described as follows: Inhibition of Akt/mTOR signaling pathway in human PANC-1 cells cultured in nutrient-deprived medium assessed as decrease in total mTOR level measured after 6 hrs by Western blot analysis. To be noted: dose 2.5-40 µM. It is filed as cell-based. The method, boiled down:
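Western blot of PANC-1 cells exposed to compound at different concentrations for 6 h in NDM or DMEM. Probed for total and phosphorylated Akt and mTOR and for GβL. Band levels compared with untreated control cells in NDM.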

In assay [6] the test system is PANC-1. The assay can be described thus: Inhibition of autophagy in human PANC-1 cells cultured in nutrient-deprived medium after 6 hrs by MDC-staining based fluorescence microscopy analysis. It is filed as functional, cell-based. To be noted: dose 40.0 µM. The method in brief:
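PANC-1 cells under nutrient starvation given monodansylcadaverine with or without compound for 6 h. Autolysosome fluorescence viewed in fluorescence and phase-contrast modes.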

Assay [7] deals with PANC-1. The assay can be described thus: Induction of apoptotic cell death in human PANC-1 cells cultured in nutrient-deprived medium assessed as formation of apoptotic bodies at 5 uM measured after 24 hrs by Hoechst 33342 staining based phase-contrast digital microscopy. It is filed as functional. The method in brief:
as §1

The subject of assay [8] is PANC-1. The assay can be described thus: Inhibition of autophagy in human PANC-1 cells cultured in nutrient-deprived medium assessed as inhibition of Beclin-1 expression after 6 hrs by Western blot analysis. It counts as functional, cell-based. To be noted: dose 2.5-40 µM.
The subject of assay [9] is PANC-1. The assay can be described thus: Anticancer activity against human PANC-1 cells assessed as induction of morphological changes at 10 uM measured after 7 hrs by digital cell imaging analysis. It is filed as functional, cell-based. The method in brief: as §3
In assay [10] the test system is PANC-1. The assay can be described thus: Induction of necrosis in human PANC-1 cells cultured in nutrient-deprived medium assessed as leakage of cellular contents in to the medium at 5 uM measured after 24 hrs by ethidium bromide/acridine orange staining based phase contrast microscopy. It counts as functional, cell-based. The method in brief: (§4)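 PANC-1 cells (2 × 10^5/well) attached in DMEM for 24 h, washed twice with PBS, then treated in NDM (1.25, 2.5, 5 μM; control in NDM alone) for 24 h. Stained with ethidium bromide/acridine orange and imaged in phase-contrast and red/green fluorescence modes (20× objective).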

Assay [11] has as its system PANC-1. The assay can be described thus: Induction of morphological changes in human PANC-1 cells cultured in nutrient-deprived medium assessed as cell death measured after 24 hrs by ethidium bromide/acridine orange staining based phase contrast microscopy. To be noted: dose 1.25-5 µM. It is filed as functional. The method in brief:
as §4

For assay [12], the system named is PANC-1. The assay can be described thus: Inhibition of colony formation in human PANC-1 cells cultured in nutrient rich DMEM medium measured after 24 hrs by crystal violet staining based assay. It counts as functional, cell-based. As to conditions: dose 2.5-10 µM. The method in brief: as §2
The test system of assay [13] is PANC-1. The assay can be described thus: Inhibition of autophagy in human PANC-1 cells cultured in nutrient-deprived medium assessed as inhibition of Atg5 expression after 6 hrs by Western blot analysis. To be noted: dose 2.5-40 µM. It is filed as functional, cell-based.
For assay [14], the system named is PANC-1. The assay is described as follows: Inhibition of autophagy in human PANC-1 cells cultured in nutrient-deprived medium assessed as inhibition of LC3-1 expression at 40 uM after 6 hrs in presence of chloroquine by Western blot analysis. It is filed as functional, cell-based.
For assay [15], the system named is PANC-1. The assay is described as follows: Inhibition of autophagy in human PANC-1 cells cultured in nutrient-deprived medium assessed as inhibition of LC3-2 expression after 6 hrs by Western blot analysis. It counts as functional, cell-based. As to conditions: dose 2.5-40 µM.
Assay [16] relates to PANC-1. The assay is described as follows: Induction of apoptotic cell death in human PANC-1 cells cultured in nutrient-deprived medium assessed as chromatin fragmentation at 5 uM measured after 24 hrs by Hoechst 33342 staining based phase-contrast digital microscopy. It is filed as functional. The method in brief:
as §1

Assay [17] concerns PANC-1. The assay can be described thus: Inhibition of autophagy in human PANC-1 cells cultured in nutrient-deprived medium assessed as inhibition of LC3-2 expression at 40 uM after 6 hrs in presence of chloroquine by Western blot analysis. It is filed as functional, cell-based.
In assay [18] the test system is PANC-1. The assay can be described thus: Induction of necrosis in human PANC-1 cells cultured in nutrient-deprived medium assessed as round cell morphology at 5 uM measured after 24 hrs by ethidium bromide/acridine orange staining based phase contrast microscopy. It is filed as functional. The method, boiled down:
as §4

Assay [19] concerns PANC-1. The assay can be described thus: Induction of apoptotic cell death in human PANC-1 cells cultured in nutrient-deprived medium assessed as intact nuclei at 5 uM measured after 24 hrs by Hoechst 33342 staining based phase-contrast digital microscopy. It counts as functional. The method, boiled down:
as §1

Assay [20] concerns PANC-1. The assay is described as follows: Anti-austerity activity against nutrient-deprived human PANC-1 cells assessed as cell death incubated for 24 hrs by WST-8 assay. It counts as functional. The method in brief: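 Human PANC-1 pancreatic cancer cells tested in parallel in nutrient-deprived medium (NDM) and in nutrient-rich DMEM. PC50 is the concentration that kills 50% of cells in NDM without toxicity in DMEM.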
(Tetrazolium assays rely on reduction of a dye to a coloured formazan, in cell work by metabolically active cells.)

Assay [21] concerns PANC-1. The assay can be described thus: Induction of apoptotic cell death in human PANC-1 cells cultured in nutrient-deprived medium assessed as membrane blebbing at 5 uM measured after 24 hrs by Hoechst 33342 staining based phase-contrast digital microscopy. It is filed as functional. The method, boiled down:
as §1

Assay [22] relates to PANC-1. The assay is described as follows: Inhibition of cell migration in human PANC1 cells assessed as wound length at 10 uM cultured in nutrient rich DMEM medium measured after 48 hrs by wound healing assay relative to T0. It is filed as functional. Also on record: scale not given: the % may be the effect or the level left. The method, boiled down: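 PANC-1 monolayers (5 × 10^5 cells/well), attached 24 h, scratched about 600 μm with a pipet tip, washed with PBS. Exposed in DMEM to 0–10 μM for 48 h in triplicate. Wound length measured at 10 points on phase-contrast images and expressed relative to initial length at T0.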

Results on one compound are retold here after ChEMBL document CHEMBL4680108, “Ancistrolikokine E, a 5,8'-Coupled Naphthylisoquinoline Alkaloid, Eliminates the Tolerance of Cancer Cells to Nutrition Starvation by Inhibition of the Akt/mTOR/Autophagy Signaling Pathway” (2018).

Calls of active or inactive are those of the source. The calls are words filed in the database; no cut-off is given here.

The term inhibition denotes the change of the read-out against control, counted positive when it falls. In the case of `COc1cc(OC)c(-c2ccc(O)c3c(OC)cc(C)cc23)c2c1C(C)=N[C@H](C)C2`, the outcome in the assay with PANC-1 [1], in the assay with PANC-1 [3], with PANC-1 [9], in the assay with PANC-1 [10], in the assay on PANC-1 [18] and in the assay on PANC-1 [19] was Active. For the same compound, the outcome in the assay with PANC-1 [21] was Active. In the assay with PANC-1 [2], this compound registered an inhibition at 2.5 µM of at most 90%. In addition, the inhibition entry with PANC-1 [4], in the assay on PANC-1 [6], in the assay on PANC-1 [14] and in the assay on PANC-1 [17] was “Active” each time. For the same compound, the inhibition result in the assay with PANC-1 [5], in the assay on PANC-1 [8], in the assay on PANC-1 [12], with PANC-1 [13] and with PANC-1 [15] was “Dose-dependent effect” in each case. Moreover, the outcome in the assay with PANC-1 [7] and with PANC-1 [16] was inactive. Moreover, the Activity entry with PANC-1 [11] was “Dose-dependent effect”; in the assay with PANC-1 [20], “Dose-dependent effect”; with PANC-1 [22], 11%. For the same compound, in the assay on PANC-1 [20], the PC50 came to 2.5 µM.
